E coli RNAP: blocks E. coli RNA polymerase transcription; P0A8V2; fluorescence transcription assay; inhibition, %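 (tested at 10 µM)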; 0.2% of 62,000 active; AID 559; in the data active = inhibition above about 20%
Target sequence (P0A8V2 whole entry, looked up): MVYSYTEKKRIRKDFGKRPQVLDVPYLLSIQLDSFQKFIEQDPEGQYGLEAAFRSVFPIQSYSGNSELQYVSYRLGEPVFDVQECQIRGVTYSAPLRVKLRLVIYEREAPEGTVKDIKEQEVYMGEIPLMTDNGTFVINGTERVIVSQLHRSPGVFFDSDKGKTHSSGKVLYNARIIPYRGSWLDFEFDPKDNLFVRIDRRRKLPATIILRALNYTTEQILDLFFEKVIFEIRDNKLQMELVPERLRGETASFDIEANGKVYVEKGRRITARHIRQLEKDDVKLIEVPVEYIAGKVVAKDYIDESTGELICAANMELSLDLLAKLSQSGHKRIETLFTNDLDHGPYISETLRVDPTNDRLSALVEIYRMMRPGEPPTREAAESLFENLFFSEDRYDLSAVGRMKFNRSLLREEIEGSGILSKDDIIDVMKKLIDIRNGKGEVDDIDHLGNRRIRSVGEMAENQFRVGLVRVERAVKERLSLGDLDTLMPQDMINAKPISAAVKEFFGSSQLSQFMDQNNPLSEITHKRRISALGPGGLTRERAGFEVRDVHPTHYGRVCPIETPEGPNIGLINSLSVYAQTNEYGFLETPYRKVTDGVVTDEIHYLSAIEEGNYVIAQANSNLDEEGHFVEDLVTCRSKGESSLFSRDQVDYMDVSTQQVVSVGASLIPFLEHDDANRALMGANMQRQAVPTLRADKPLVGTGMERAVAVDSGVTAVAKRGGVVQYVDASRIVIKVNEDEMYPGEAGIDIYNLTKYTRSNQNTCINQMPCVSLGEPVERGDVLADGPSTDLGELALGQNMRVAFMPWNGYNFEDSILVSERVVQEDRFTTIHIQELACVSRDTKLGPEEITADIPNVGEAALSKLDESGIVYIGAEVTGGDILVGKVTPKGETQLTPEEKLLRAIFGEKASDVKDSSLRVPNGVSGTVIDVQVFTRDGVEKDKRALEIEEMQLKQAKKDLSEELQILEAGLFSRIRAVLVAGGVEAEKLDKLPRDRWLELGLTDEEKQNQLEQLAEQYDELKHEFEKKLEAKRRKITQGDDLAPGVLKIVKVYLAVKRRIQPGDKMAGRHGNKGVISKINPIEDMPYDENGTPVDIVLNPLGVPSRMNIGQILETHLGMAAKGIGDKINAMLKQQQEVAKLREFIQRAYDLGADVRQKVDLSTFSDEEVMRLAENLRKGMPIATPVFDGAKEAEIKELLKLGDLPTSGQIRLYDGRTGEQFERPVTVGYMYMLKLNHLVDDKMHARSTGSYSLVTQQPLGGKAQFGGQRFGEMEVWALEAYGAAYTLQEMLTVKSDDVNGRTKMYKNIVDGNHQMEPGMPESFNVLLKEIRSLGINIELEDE
SF-1 act: SF-1 (human) activation; CHO-K1 Gal4-SF-1 LBD luciferase reporter; % increase over DMSO SF-1-specific signal; Q13285; activation, % at 10 µM; 1.9% of 65,000 active;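 active = activation above the mean activation of all tested compounds plus 3 SD, cut at about 50% in these data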
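Material: CHO-K1 cells with Gal4–hSF-1 LBD chimera plus Gal4-driven luciferase / Input: 4,000 CHO-K1 cells per well / Incubation: compound exposure 20 h at 37 °C / Signal: luminescence read 15 min after SteadyLite luciferase reagent, after room-temperature equilibration / Read-out: percent activation versus DMSO / Benchmarks: DMSO negative control and −SF1 background wells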
BAP1 inh: inhibitors of human BAP1 deubiquitinase | recombinant BAP1, Ub-AMC hydrolysis fluorescence kinetic; stronger effect = lower value | activity remaining (% of control), % at 20 µM | 0.48% of 72,000 active;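 active = activity remaining at or below 50% of control, provided the compound also passes the data quality filters; inactive = the rest, including low values that fail the filters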
JNK3 blocker: blocks human JNK3 kinase activity; 0.61% of 60,000 active; purified JNK3 kinase activity, HTS; inhibition, % at 8 µM; AID 746; P53779; in the data active = inhibition above about 17%
RORA act: RORA (human) activation; CHO-K1 Gal4-RORA LBD luciferase reporter, luminescence; percent increase over mock-subtracted basal signal; activation, % at 10 µM; 1.5% of 65,000 active; AID 560;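 active = activation above the mean of all tested compounds plus 3 SD, cut at about 49% in these data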
Each line names hits and unclear results; the compound was inactive in the other large screens. Hits are enriched below; roughly 3.2% of the tested compounds scored in any of these assays.

Cc1csc(NC(=O)c2cccs2)n1	SF-1 act 53
O=C(NCCCN1CCOCC1)NC12CC3CC(CC(C3)C1)C2	E coli RNAP 63.9
Cn1ccnc1SCC(=O)Nc1ccc2c(c1)COC2=O	none (not shown: BAP1 inh)
COc1ccc(OC)c(N=CC2=C(O)CC(C)(C)CC2=O)c1	none (no result: E coli RNAP)
CC(C)OC(=O)CSc1nnnn1-c1ccc2c(c1)OCCO2	SF-1 act 69.0, RORA act 54.1
O=c1sc(Nc2ccccc2)nc2ccsc12	SF-1 act 56.0, RORA act 69.9 (no result: JNK3 blocker)
CCn1cc(C(=O)NC2CCC(C)CC2)c(=O)c2cc(S(=O)(=O)N3CCCCC3)ccc21 (stereo not drawn)	none
O=C1CS/C(=C\S(=O)(=O)c2ccc(Cl)cc2)N1	none
Cc1cc(C)nc(/N=C2\NC(=O)CC(C(=O)O)N2c2ccc(Oc3ccccc3)cc2)n1 (stereo not drawn)	none
COc1ccc(N=CC2=C(O)CCCC2=O)cc1	SF-1 act 52.2
CC(C)Oc1ccc(C2C(C(=O)c3ccco3)=C(O)C(=O)N2Cc2cccnc2)cc1 (stereo not drawn)	RORA act 69.5
COc1ccc(NC(=O)c2cc(-c3ccc(C)o3)nc3ccccc23)cc1OC	RORA act 53.0
Cc1oc(C(=O)O)cc1COc1ccccc1Cl	none
CC(=O)Nc1ccc(NC(=O)N2CCCCC2)cc1	none
c1ccc2oc(SCc3cn4ccsc4n3)nc2c1	none
Cc1occc1C(=O)Nc1ccccc1C(=O)O	none
COc1ccc2cc(C(c3nnnn3Cc3ccc(F)cc3)N3CCCCCC3)c(=O)[nH]c2c1 (stereo not drawn)	none
Cc1cnc(NC(=O)CSc2nnc(-c3ccccc3)o2)s1	SF-1 act 88
O=C(CSc1nc2ccccc2o1)Nc1ccccc1	none
O=C(Nc1ccc2c(c1)OCCO2)NC12CC3CC(CC(C3)C1)C2	SF-1 act 75, RORA act 77
CCOCCCNc1nc2ccccc2[nH]1	none
Cc1cc(NC(=O)c2cc(Cl)ccc2Cl)no1	none
CN(C1CCS(=O)(=O)C1)S(=O)(=O)c1ccc(N2CCCC2=O)cc1 (stereo not drawn)	E coli RNAP 21.3
COc1ccc(Cl)cc1S(=O)(=O)N1CCN(c2ccc(F)cc2)CC1	none
Cn1c(CNc2ccc(Cl)cc2)nc2ccccc21	SF-1 act 59
CCn1c(=NC(=O)CN2C(=O)CCC2=O)sc2c(OC)ccc(OC)c21	none
CCC(C)(C(=O)NC1CCCC1)N(C(=O)CNC(C)=O)c1ccccc1 (stereo not drawn)	none (no result: BAP1 inh, JNK3 blocker)
CN1CCN(S(=O)(=O)c2ccc(Sc3nnc(-c4cccs4)n3-c3ccccc3)nc2)CC1	none
O=C(CCCNS(=O)(=O)c1cccc2nsnc12)NCc1ccc(F)cc1	E coli RNAP 28.3
CC1(C)Cc2c(sc3nc(-c4cc5ccccc5o4)n(N)c(=O)c23)CO1	RORA act 59.0
O=C1CN(C(=O)OCc2ccccc2)c2ccccc2N1	RORA act 51.1 (no result: JNK3 blocker)
CCOC(=O)c1c(-c2ccccc2)oc2ccc(O)c(CN3CCOCC3)c12	none
CCOC(=O)N1CCN(C(=O)c2ccccc2Oc2ccccc2)CC1	none
Cc1ccc(OCc2nc(-c3ccccn3)no2)c(Br)c1	none
COc1cc2nc(C3CC3)n(NC(=O)c3ccc(F)cc3)c(=O)c2cc1OC	none
CC(C)(C)C(=O)Nc1ccc(-c2cn3ccsc3n2)cc1	none
O=C(Nc1ccc(Nc2ccccc2)cc1)c1ccc(Br)o1	RORA act 49
COC(=O)c1sccc1NC(=O)c1ccc(OC)cc1	JNK3 blocker 37.5 (no result: E coli RNAP)
O=C(Nc1ccc(NC(=O)C2CC2)nc1)c1cccs1	SF-1 act 52
N#Cc1nc(COc2cccc(Cl)c2)oc1NCc1ccco1	RORA act 65.7
CCCn1nc(C(=O)NCCc2ccc(S(N)(=O)=O)cc2)c2ccccc2c1=O	none
O=C(CSc1nnc2scc(-c3ccccc3)n12)c1ccc2c(c1)OCCO2	none
O=C(Nc1ccc2nc(NC(=O)C3CCCCC3)sc2c1)C1CCCCC1	none (no result: E coli RNAP, SF-1 act, JNK3 blocker, RORA act)
Cc1cccc(-n2ncc3c(N4CC(C)CC(C)C4)ncnc32)c1 (stereo not drawn)	SF-1 act 51
O=C(Oc1nsnc1N1CCOCC1)N1CCOCC1	E coli RNAP 31
Cc1ccc(-c2cc3nc(C)cc(NCc4ccco4)n3n2)cc1	SF-1 act 50.9, RORA act 59.0
Cc1oc(C(C)(C)C)cc1C(=O)Nc1ccc2c(c1)OCCO2	SF-1 act 57, RORA act 64
CCS(=O)(=O)c1ccc2oc(Nc3ccccc3C)nc2c1	SF-1 act 65.5
COc1ccc(NC(=O)CCCCn2c(=O)[nH]c3ccccc3c2=O)cc1	JNK3 blocker 21
O=C(Nc1nnc(CCc2ccccc2)s1)c1cccs1	SF-1 act 54
CCn1nccc1C(=O)Nc1ccc(Cl)cc1Cl	SF-1 act 66.7
CCOc1cc(-c2nnc(-c3ccco3)o2)cc(OCC)c1OCC	none (no result: E coli RNAP)
CCOc1ccc(-c2cc(C(=O)N3CCN(c4ccccn4)CC3)c3ccccc3n2)cc1	SF-1 act 90.9, RORA act 76.0 (not shown: BAP1 inh)
c1ccc2nc(-c3nc4ccccc4[nH]3)ccc2c1	none (not shown: BAP1 inh)
O=C(N1CCOCC1)N1CCN(c2nc(-c3ccccc3)cs2)CC1	none
COc1ccc(CCC(=O)Nc2ccc3c(c2)OCCO3)cc1	RORA act 56
COc1ccc(-c2cc(C(=O)N3CCN(c4ccccn4)CC3)c3ccccc3n2)cc1	SF-1 act 89.6, RORA act 73.6 (not shown: BAP1 inh, JNK3 blocker)
COc1ccc(OC)c(NC(=O)CN2C(=O)c3ccccc3S2(=O)=O)c1	none
Clc1ccc(OCc2nc(-c3ccncc3)no2)c(Br)c1	RORA act 59
COc1cccc(C2=CC(c3ccccc3)n3nnnc3N2)c1 (stereo not drawn)	RORA act 79
CC(=O)C1=C(C)NC(SCC(=O)c2ccc(F)cc2)=C(C#N)C1c1ccco1 (stereo not drawn)	none
COc1cc(NC(=O)c2cc3nc(C)cc(C)n3n2)c(OC)cc1Cl	SF-1 act 58.0, RORA act 85.7
c1ccc(C2CC(c3cccs3)n3nnnc3N2)cc1 (stereo not drawn)	none
O=C(Nc1ccc(F)c(Cl)c1)c1ccc2c(=O)n3c(nc2c1)CCCCC3	SF-1 act 74
CCOC(=O)c1ccc(-n2ncc(C(=O)OCC)c2N)cc1	none
c1ccc(OCc2nc(-c3ccccc3)no2)cc1	SF-1 act 56
COC(=O)C1CCN(C(=O)COC(=O)Cn2cnnn2)CC1	none
CC1CCCCC1N1CCN(C(=O)c2cccc(F)c2)CC1 (stereo not drawn)	none
CC(=Nc1cccc(O)c1)c1sc2ccccc2c1O	SF-1 act 93.7
N#Cc1c(/N=C/c2ccco2)sc2c1CCCCC2	SF-1 act 82
CCSc1nncn1/N=C/c1ccc(OC)c(OC)c1	none
CCOc1ccc(-c2nnc(SCC(=O)N3CCOCC3)o2)cc1	RORA act 51.6
CCC1CCCCN1C(=O)Cn1c(=O)oc2ccccc21 (stereo not drawn)	none (no result: BAP1 inh, JNK3 blocker)
CC1=C(C(=O)N2CCOCC2)C(c2cc(C)cs2)NC(=O)N1 (stereo not drawn)	none (no result: BAP1 inh, JNK3 blocker)
c1csc(-c2ccc3ccccc3n2)c1	SF-1 act 78.9 (not shown: BAP1 inh)
O=C(CCCNS(=O)(=O)c1cccc2nsnc12)NCc1ccccc1	none
CCN(CC)C(=O)CCCOc1ccc(Cl)cc1Cl	RORA act 54
CC(=O)C1=C(C)NC(=O)NC1c1ccccc1 (stereo not drawn)	none (no result: BAP1 inh, JNK3 blocker)

Compound activity as filed in PubChem.
